Reference: ChEMBL document CHEMBL1134793, “Investigation of the selectivity of oxymorphone- and naltrexone-derived ligands via site-directed mutagenesis of opioid receptors: exploring the "address" recognition locus” (J Med Chem, 2001)

Experiments:
Format in all cases: cell-based, HEK293
Mu-type opioid receptor [1] = target: Mu-type opioid receptor (Rattus norvegicus, UniProt P33535, W318A); experiment: Displacement of [3H]- diprenorphine from mu-W318A-receptor expressed in HEK 293 cells
[2] = target: Delta-type opioid receptor (Mus musculus, UniProt P32300, W284E); experiment: Displacement of [3H]- diprenorphine from delta-W284E-receptor expressed in HEK 293 cells
Sequence of Delta-type opioid receptor (Mus musculus, UniProt P32300, W284E) (P32300 whole entry W284E): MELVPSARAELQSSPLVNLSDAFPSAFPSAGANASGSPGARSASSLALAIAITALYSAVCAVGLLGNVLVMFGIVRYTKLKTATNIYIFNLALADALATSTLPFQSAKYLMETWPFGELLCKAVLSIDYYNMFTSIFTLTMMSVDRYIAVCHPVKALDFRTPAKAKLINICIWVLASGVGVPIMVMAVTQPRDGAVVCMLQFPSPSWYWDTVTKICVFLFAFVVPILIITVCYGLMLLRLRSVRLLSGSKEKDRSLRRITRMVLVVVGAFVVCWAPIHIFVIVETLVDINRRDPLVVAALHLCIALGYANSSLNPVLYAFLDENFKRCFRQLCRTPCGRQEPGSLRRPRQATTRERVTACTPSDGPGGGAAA
Procedure, shortened: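 HEK-293 cells transiently transfected with wild-type or mutant receptor cDNA by calcium phosphate were harvested 60-72 h later and suspended in 25 mM HEPES, pH 7.4. Nonspecific binding was defined with 1 μM NTI. Bound ligand was filtered on PEI-soaked GF/B and counted.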

[3] = target: Kappa-type opioid receptor (Rattus norvegicus, UniProt P34975, E297A); experiment: Displacement of [3H]diprenorphine from k-E297A-receptor expressed in HEK 293 cells
Sequence of Kappa-type opioid receptor (Rattus norvegicus, UniProt P34975, E297A) (P34975 whole entry E297A): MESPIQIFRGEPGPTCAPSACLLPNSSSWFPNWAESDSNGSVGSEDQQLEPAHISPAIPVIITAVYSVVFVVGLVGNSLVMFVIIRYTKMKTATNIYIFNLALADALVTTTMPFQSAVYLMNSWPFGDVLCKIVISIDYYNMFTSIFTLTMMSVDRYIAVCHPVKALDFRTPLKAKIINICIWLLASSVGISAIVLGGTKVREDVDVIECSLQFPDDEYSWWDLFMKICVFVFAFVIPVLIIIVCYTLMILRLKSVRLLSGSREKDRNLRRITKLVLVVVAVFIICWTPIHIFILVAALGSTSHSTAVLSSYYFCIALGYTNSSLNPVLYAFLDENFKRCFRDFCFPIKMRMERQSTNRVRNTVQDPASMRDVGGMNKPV

Mu-type opioid receptor [4] = target: Mu-type opioid receptor (Rattus norvegicus, UniProt P33535, K303E); experiment: Displacement of [3H]- diprenorphine from mu-K303E-receptor expressed in HEK 293 cells
Sequence of Mu-type opioid receptor (Rattus norvegicus, UniProt P33535, K303E) (P33535 whole entry K303E): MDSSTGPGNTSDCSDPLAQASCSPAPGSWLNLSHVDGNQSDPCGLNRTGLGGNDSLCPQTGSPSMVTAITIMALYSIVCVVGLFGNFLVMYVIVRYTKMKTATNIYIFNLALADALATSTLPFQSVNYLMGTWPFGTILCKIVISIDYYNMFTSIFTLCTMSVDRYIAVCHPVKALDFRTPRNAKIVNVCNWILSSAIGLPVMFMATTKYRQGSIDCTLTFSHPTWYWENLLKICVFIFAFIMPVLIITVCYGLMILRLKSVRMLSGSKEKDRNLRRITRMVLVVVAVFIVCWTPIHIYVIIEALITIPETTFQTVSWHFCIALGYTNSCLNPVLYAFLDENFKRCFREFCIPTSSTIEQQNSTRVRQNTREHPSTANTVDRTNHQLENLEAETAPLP

[5] = target: Kappa-type opioid receptor (Rattus norvegicus, UniProt P34975, Y312A); experiment: Displacement of [3H]diprenorphine from k-Y312A-receptor expressed in HEK 293 cells
Sequence of Kappa-type opioid receptor (Rattus norvegicus, UniProt P34975, Y312A) (P34975 whole entry Y312A): as the sequence (P34975 whole entry E297A) above, with A297E, Y312A counted along it

[6] = target: Delta-type opioid receptor (Mus musculus, UniProt P32300); experiment: Displacement of [3H]- diprenorphine from delta receptor expressed in HEK 293 cells
Sequence of Delta-type opioid receptor (Mus musculus, UniProt P32300) (P32300 whole entry): as the sequence (P32300 whole entry W284E) above, with E284W counted along it
Procedure, shortened: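 HEK-293 cells transiently transfected with wild-type or mutant receptor cDNA by calcium phosphate were harvested 60-72 h later and suspended in 25 mM HEPES, pH 7.4. […] Nonspecific binding was defined with 1 μM NTI. Bound ligand was filtered on PEI-soaked GF/B and counted.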

[7] = target: Kappa-type opioid receptor (Rattus norvegicus, UniProt P34975); experiment: Displacement of [3H]diprenorphine from opioid receptor kappa 1 expressed in HEK 293 cells
Sequence of Kappa-type opioid receptor (Rattus norvegicus, UniProt P34975) (P34975 whole entry): as the sequence (P34975 whole entry E297A) above, with A297E counted along it

Mu-type opioid receptor [8] = target: Mu-type opioid receptor (Rattus norvegicus, UniProt P33535); experiment: Displacement of [3H]- diprenorphine from mu-receptor expressed in HEK 293 cells
Sequence of Mu-type opioid receptor (Rattus norvegicus, UniProt P33535) (P33535 whole entry): as the sequence (P33535 whole entry K303E) above, with E303K counted along it

Sequence of Mu-type opioid receptor (Rattus norvegicus, UniProt P33535, W318A) (P33535 whole entry W318A): as the sequence (P33535 whole entry K303E) above, with E303K, W318A counted along it

## N=C(N)Nc1ccc2[nH]c3c(c2c1)C[C@@]1(O)[C@H]2Cc4ccc(O)c5c4[C@@]1(CCN2CC1CC1)[C@H]3O5 [GUANIDINONALTRINDOLE]
Mu-type opioid receptor [1]
  Ki: 0.5 nM
[2]
  Ki: 1.1 nM
[3]
  Ki: 3.9 nM
Mu-type opioid receptor [4]
  Ki: 0.09 nM
[5]
  Ki: 0.03 nM
[6]
  Ki: 46.2 nM

## Oc1ccc2c3c1O[C@H]1c4[nH]c5ccccc5c4C[C@@]4(O)[C@@H](C2)N(CC2CC2)CC[C@]314 [NALTRINDOLE]
[2]
  Ki: 1.82 nM
[3]
  Ki: 42 nM
[7]
  Ki: 25.5 nM
[5]
  Ki: 1.23 nM
[6]
  Ki: 0.19 nM

## Oc1ccc2c3c1O[C@H]1c4[nH]c5c(c4C[C@@]4(O)[C@@H](C2)N(CC2CC2)CC[C@]314)C[C@@]1(O)[C@H]2Cc3ccc(O)c4c3[C@@]1(CCN2CC1CC1)[C@H]5O4 [NORBINALTORPHIMINE]
[7]
  Ki: 0.07 nM
[5]
  Ki: 1.39 nM

## CN1CC[C@]23c4c5ccc(O)c4O[C@H]2C(=O)C2(Cc4ccccc4C2)C[C@@]3(O)[C@H]1C5 [SPIROINDANYLOXYMORPHONE]
Mu-type opioid receptor [8]
  Ki: 88.4 nM
Mu-type opioid receptor [1]
  Ki: 3.9 nM
[2]
  Ki: 46.6 nM
[3]
  Ki: 292 nM
[7]
  Ki: 488 nM
Mu-type opioid receptor [4]
  Ki: 154 nM
[5]
  Ki: 55 nM
[6]
  Ki: 4.1 nM
